The test system of experiment [1] is Trypanosoma brucei brucei. As to the kind of experiment: Antitrypanosomal activity against Trypanosoma brucei brucei MiTat 1.2 strain 427 bloodstream assessed as decrease in topoisomerase 1Amt level at 0-120 uM. Type of experiment: functional, organism-based. The essentials: (§1)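 Western band depletion: 1.2 × 10^7 cells in medium were exposed to compound for 30 min at 37°C. A portion taken just before lysis was lysed in SDS/DTT sample buffer and run on SDS-PAGE. Blots were probed for c-Myc-tagged topoisomerase IAmt (anti-c-Myc) and for topoisomerase IImt (specific antiserum), with enolase as loading control. Free enzyme was quantitated densitometrically.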

The test system of another experiment is Nucleic Acid. Description: Binding affinity to plasmid DNA assessed as DNA unwinding in presence of vaccinia virus topoisomerase 1B by electrophoresis. Type of experiment: nucleic-acid assay. The essentials:
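Supercoiled pBluescript, or pBluescript pre-relaxed with E. coli topoisomerase IA (250 ng), was exposed to a range of compound concentrations in 50 mM Tris HCl pH 7.5, 50 mM NaCl, 5 mM MgCl2. Then 1 pM vaccinia topoisomerase IB was added (1 h, 37°C). Reactions were SDS-quenched, run on 1% agarose in Tris-borate-EDTA, and stained with ethidium bromide.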

Experiment [2] relates to Trypanosoma brucei brucei. As to the kind of experiment: Inhibition of mitochondrion topoisomerase 1A in Trypanosoma brucei brucei MiTat 1.2 strain 427 bloodstream assessed as protection of linerarizd minicircle from exonuclase 3 at 63 uM. The essentials:
(§2)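 Cells were treated 1 h at 37°C, lysed with SDS, and digested with proteinase K and RNase. DNA was phenol-extracted, precipitated and cleaned up. It was then digested with λ exonuclease (glycine-KOH pH 9.4, MgCl2, BSA) or exonuclease III (Bis-Tris-propane pH 7.0, MgCl2, DTT) for 30 min at 37°C. HindIII-linearized pBluescript served as internal control. Minicircles were detected by Southern blot.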

Experiment [3] deals with Trypanosoma brucei brucei. As to the kind of experiment: Inhibition of topoisomerase in Trypanosoma brucei brucei MiTat 1.2 strain 427 bloodstream assessed as enzyme-DNA cleavable complex at 50 uM (RvB = 2.2 +/- 0.05%). The procedure, abridged:
(§3)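 KSDS assay: cells at 10^7/ml in thymidine-free medium were labelled 1 h at 37°C with [3H]thymidine, washed, and treated 30 min at 37°C with DMSO, 500 μM etoposide or compound, in triplicate. Lysates in SDS/EDTA with calf thymus DNA were heated 10 min at 65°C, then KCl-precipitated and washed, and the precipitate was scintillation-counted. Percent trapped DNA = KSDS cpm ÷ TCA-precipitable cpm of untreated cells.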

Experiment [4] concerns Trypanosoma brucei brucei. Description: Inhibition of mitochondrion topoisomerase 1A in Trypanosoma brucei brucei MiTat 1.2 strain 427 bloodstream assessed as increase in protein-sensitive linear DNA forms at 0-40 uM. The procedure, abridged:
(§4)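 Free minicircle profiles: 1.2 × 10^7 cells were exposed to compound for 30 min at 37°C. Cells were lysed in SDS/EDTA buffer with or without proteinase K (2 h, 55°C), then treated with RNase A. DNA was run on 1.5% agarose with ethidium bromide and Southern-blotted with a 32P probe to the conserved 124-bp minicircle sequence. Read by phosphorimaging.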

Experiment [5] deals with Trypanosoma brucei brucei. Description: Antitrypanosomal activity against Trypanosoma brucei brucei MiTat 1.2 strain 427 bloodstream by acid phosphatase method. It is filed as functional, organism-based. The procedure, abridged: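 Bloodstream cells at 2 × 10^5/ml were given 2× serial dilutions of compound (final DMSO ≤1%), quadruplicate wells, for 20–24 h at 37°C. Motility was checked microscopically. p-Nitrophenyl phosphate in acetate buffer pH 5.5 with Triton X-100 was added for 5 h at 37°C, then A405 was read. Three runs; EC50 from Emax model fit; outliers removed by Chauvenet's criterion.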

Experiment [6] concerns Trypanosoma brucei brucei. As to the kind of experiment: Antitrypanosomal activity against Trypanosoma brucei brucei MiTat 1.2 strain 427 bloodstream assessed as decrease in topoisomerase 1Amt level at 0-100 uM. It is filed as functional, organism-based. The procedure, abridged:
as §1

In experiment [7] the test system is Trypanosoma brucei brucei. As to the kind of experiment: Inhibition of mitochondrion topoisomerase 1A in Trypanosoma brucei brucei MiTat 1.2 strain 427 bloodstream assessed as protection of linerarizd minicircle from exonuclase 3 at 25.5 uM. The procedure, abridged:
as §2

Experiment [8] deals with Trypanosoma brucei brucei. Description: Antitrypanosomal activity against Trypanosoma brucei brucei MiTat 1.2 strain 427 bloodstream assessed as decrease in topoisomerase 2mt level at 0-120 uM. Type of experiment: functional, organism-based. The essentials: as §1
Experiment [9] has as its system Trypanosoma brucei brucei. Description: Inhibition of mitochondrion topoisomerase 1A in Trypanosoma brucei brucei MiTat 1.2 strain 427 bloodstream assessed as protection of linerarizd minicircle from lambda exonuclase at 25.5 uM. The essentials:
as §2

The subject of experiment [10] is Trypanosoma brucei brucei. Description: Inhibition of mitochondrion topoisomerase 1A in Trypanosoma brucei brucei MiTat 1.2 strain 427 bloodstream assessed as protection of linerarizd minicircle from lambda exonuclase at 63 uM. The procedure, abridged:
as §2

The subject of experiment [11] is Trypanosoma brucei brucei. Description: Inhibition of topoisomerase in Trypanosoma brucei brucei MiTat 1.2 strain 427 bloodstream assessed as enzyme -DNA cleavable complex at 50 uM relative to DMSO. The essentials:
as §3

Experiment [12] has as its system Trypanosoma brucei brucei. Description: Antitrypanosomal activity against Trypanosoma brucei brucei MiTat 1.2 strain 427 bloodstream assessed as decrease in topoisomerase 2mt level at 0-100 uM. Type of experiment: functional, organism-based. The essentials:
as §1

Experiment [13] has as its system Trypanosoma brucei brucei. As to the kind of experiment: Inhibition of mitochondrion topoisomerase 1A in Trypanosoma brucei brucei MiTat 1.2 strain 427 bloodstream assessed as increase in protein-sensitive linear DNA forms at 60-100 uM. The essentials:
as §4

Active and inactive are the calls of the source.

Consider `O=c1c2cccc3c2c(nn1CN1CCCCC1)-c1ccccc1-3`, for which the result in experiment [1] and in experiment [6] was inactive. In addition, in the experiment with Nucleic Acid, the Activity result was “Dose-dependent effect”. The inhibition entry in experiment [2], in [4] and in [7] was “Active” throughout. Moreover, the % DNA in cleavable complexes in [3] was 1.7%. Moreover, in experiment [5], the response was half-maximal at 16.9 µM (EC50). The result in [8] and in experiment [12] was Active. Also, the inhibition result in experiment [9], in experiment [10] and in experiment [13] was “inactive” throughout. Further, the Ratio in experiment [11] amounted to 0.77.
Take `CN(C)CCc1cc2c(c3c1ccc1ccccc13)OCO2`: the outcome in [1] and in experiment [6] was inactive. The Activity entry in the experiment with Nucleic Acid was “Dose-dependent effect”. The inhibition entry in [2], in [4] and in experiment [7] was “Active” throughout. In experiment [3], the % DNA in cleavable complexes came out at 1.9%. Moreover, the EC50 in [5] came out at 6.3 µM. Besides, the outcome in experiment [8] and in [12] was Active. The inhibition entry in experiment [9], in experiment [10] and in [13] was “inactive” each time. In addition, in experiment [11], the Ratio turned out to be 0.86.

The EC50 is the concentration at which the effect is half-maximal. A high value points to a need for much substance.

Source of the values: ChEMBL document CHEMBL1212802, “Newly identified antibacterial compounds are topoisomerase poisons in African trypanosomes” (Antimicrob Agents Chemother, 2010).
